In PMC5378272 (Cancer Science, 2017):
pIC50: −log10 of the molar value.

Legend:
[1] = target: c‐RAF (Homo sapiens, UniProt P04049, Y340D/Y341D); experiment: Kinase inhibition assay; conditions: Biochemical IC50, cell-free
[2] = target: T1, DDR2 (Homo sapiens, UniProt Q16832); experiment: Kinase inhibition assay; conditions: Biochemical IC50, cell-free
T1 sequence (Q16832 22-855): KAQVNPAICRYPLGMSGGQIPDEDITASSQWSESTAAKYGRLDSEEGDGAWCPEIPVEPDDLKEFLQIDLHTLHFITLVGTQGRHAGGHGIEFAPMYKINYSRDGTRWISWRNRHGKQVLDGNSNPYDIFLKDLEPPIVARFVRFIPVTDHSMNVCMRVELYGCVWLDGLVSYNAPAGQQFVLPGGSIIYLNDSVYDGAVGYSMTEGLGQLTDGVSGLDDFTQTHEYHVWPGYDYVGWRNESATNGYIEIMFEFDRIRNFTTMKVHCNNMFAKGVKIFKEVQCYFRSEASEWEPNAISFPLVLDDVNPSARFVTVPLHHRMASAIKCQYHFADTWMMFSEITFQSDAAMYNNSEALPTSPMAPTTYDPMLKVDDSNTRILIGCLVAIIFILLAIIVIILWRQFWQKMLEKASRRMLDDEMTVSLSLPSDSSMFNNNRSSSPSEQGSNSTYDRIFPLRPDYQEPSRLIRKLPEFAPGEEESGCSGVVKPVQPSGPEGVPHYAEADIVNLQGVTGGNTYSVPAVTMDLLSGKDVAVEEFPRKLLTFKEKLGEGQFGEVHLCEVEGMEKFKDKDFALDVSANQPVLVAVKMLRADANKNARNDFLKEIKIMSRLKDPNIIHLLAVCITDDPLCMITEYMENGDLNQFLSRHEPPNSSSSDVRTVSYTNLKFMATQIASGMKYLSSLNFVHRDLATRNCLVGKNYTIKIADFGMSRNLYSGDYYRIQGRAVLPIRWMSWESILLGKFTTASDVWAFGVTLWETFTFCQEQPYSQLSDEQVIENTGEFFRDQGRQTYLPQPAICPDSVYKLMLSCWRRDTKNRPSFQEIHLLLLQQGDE

[3] = target: PLK1 (Homo sapiens, UniProt P53350); experiment: Kinase inhibition assay; conditions: Biochemical IC50, cell-free
[4] = target: PLK3 (Homo sapiens, UniProt Q9H4B4); experiment: Kinase inhibition assay; conditions: Biochemical IC50, cell-free
[5] = system: Molt‐4 cells; experiment: Growth inhibition of tumor cells; format: cell-based; conditions: Homo sapiens, MOLT-4, 120 h, read-out: GI50, growth inhibition
[6] = system: Colo‐320 cells; experiment: Growth inhibition of tumor cells; format: cell-based; conditions: Homo sapiens, COLO 320, 120 h, read-out: GI50, growth inhibition
[7] = target: VEGFR2 (Homo sapiens, UniProt P35968); experiment: Western blotting of VEGF-stimulated VEGFR2 phosphorylation in HUVEC; format: cell-based; conditions: 1 h pre-treatment, VEGF 100 ng/mL 15 min, western blot
In short: (§1)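 Cells (1.5 × 10⁶) were seeded for 24 h, then serum-starved overnight. They were pretreated 1 h with test compound and stimulated with 100 ng/mL ligand for 15 min: rhM‐CSF for CSF‐1R‐transfected 293A (DMEM, 10% FBS) and VEGF165 for HUVEC. Whole-cell lysates were immunoblotted for phospho-CSF1R or phospho-VEGFR2, with total receptor and β‐actin as internal controls.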

[8] = target: CSF‐1R (Homo sapiens, UniProt P07333); format: cell-based; conditions: CSF‐1R‐transfected 293A cells, M‐CSF 100 ng/mL, western blot
In short: as §1

[9] = system: Aurora B; experiment: Western blotting of p‐H3; format: cell-based, human; conditions: Molt‐4 cells, 24 h, western blot, concentrations up to 6 μM
[10] = system: Molt‐4 cells; experiment: Cell cycle analysis by flow cytometry; format: cell-based, human; conditions: Molt‐4, 3 μM, 24 h; control group 14.9%
[11] = system: HUVEC; experiment: Tube formation assay; format: cell-based, human; conditions: HUVEC on Matrigel, 1.5 or 5 μM, 24 h, vs control
In short: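 HUVEC were maintained in endothelial cell medium with 5% FBS, heparin (50 μg/mL) and ECGS (50 μg/mL). Matrigel was polymerised 45 min at 37°C. 4 × 10⁴ cells in complete medium were seeded onto it with vehicle or test compound and incubated 24 h. Networks were imaged by light microscopy and scored as mean loops per field and total branch length (pixels). Results are mean ± SD of five experiments; t-test versus vehicle.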

[12] = system: COLO‐320 tumor; experiment: COLO‐320 xenograft in SCID mice, tumor tissue analysis; format: in vivo; conditions: oral 2.5 or 20 mg/kg/day, 12 days
In short: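 COLO-320 cells implanted s.c. in SCID mice; established tumors dosed orally once daily for 12 days at 2.5 or 20 mg/kg/day, with compound suspended in 0.5% (w/v) CMC-Na. Half of each tumor went to histone extraction and western blot for p-H3 (Ser10) vs total H3, with normal colon as comparator. The other half was formalin-fixed and paraffin-embedded for IHC (CD34, p-H3 Ser10, Ki67).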

[13] = system: 4T1 breast cancer cells; experiment: 4T1 breast cancer model in BALB/c mice, tumor tissue immunohistochemistry; format: in vivo
[14] = system: HCT‐8; experiment: Tumor xenograft model; format: in vivo, BALB/c athymic mice; conditions: HCT‐8 xenograft, oral once daily
In short: (§2)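 Subjects were 6-week-old female BALB/c athymic mice. Tumour cells in 200 μL serum-free medium were implanted s.c. At 100–150 mm³, mice were randomised (n = 8/group) and dosed by oral gavage once daily with test compound in 0.5% CMC‐Na, sunitinib or vehicle. Doses were 2.5–20 mg/kg for HCT‐8 and SMMC‐7721, and 5–40 mg/kg for A549. Volumes were measured every 3–4 days over 33 or 43 days. Percent TGI at last treatment was computed versus vehicle.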

[15] = system: SMMC‐7721; experiment: Tumor xenograft model; format: in vivo, BALB/c athymic mice; conditions: SMMC‐7721 xenograft, oral once daily
In short: as §2

[16] = system: MGC‐803; experiment: Tumor xenograft model; format: in vivo, BALB/c athymic mice; conditions: MGC‐803 xenograft; for tumor growth: oral once daily
[17] = system: A549; experiment: Tumor xenograft model; format: in vivo, BALB/c athymic mice; conditions: oral once daily, 5 to 40 mg/kg
In short: as §2

[18] = system: human blood‐derived monocytes; conditions: M‐CSF 100 ng/mL, 6 days, 0.3 μM
[19] = immunohistochemistry, vs vehicle

CSF‐1R, sequence (P07333 20-972): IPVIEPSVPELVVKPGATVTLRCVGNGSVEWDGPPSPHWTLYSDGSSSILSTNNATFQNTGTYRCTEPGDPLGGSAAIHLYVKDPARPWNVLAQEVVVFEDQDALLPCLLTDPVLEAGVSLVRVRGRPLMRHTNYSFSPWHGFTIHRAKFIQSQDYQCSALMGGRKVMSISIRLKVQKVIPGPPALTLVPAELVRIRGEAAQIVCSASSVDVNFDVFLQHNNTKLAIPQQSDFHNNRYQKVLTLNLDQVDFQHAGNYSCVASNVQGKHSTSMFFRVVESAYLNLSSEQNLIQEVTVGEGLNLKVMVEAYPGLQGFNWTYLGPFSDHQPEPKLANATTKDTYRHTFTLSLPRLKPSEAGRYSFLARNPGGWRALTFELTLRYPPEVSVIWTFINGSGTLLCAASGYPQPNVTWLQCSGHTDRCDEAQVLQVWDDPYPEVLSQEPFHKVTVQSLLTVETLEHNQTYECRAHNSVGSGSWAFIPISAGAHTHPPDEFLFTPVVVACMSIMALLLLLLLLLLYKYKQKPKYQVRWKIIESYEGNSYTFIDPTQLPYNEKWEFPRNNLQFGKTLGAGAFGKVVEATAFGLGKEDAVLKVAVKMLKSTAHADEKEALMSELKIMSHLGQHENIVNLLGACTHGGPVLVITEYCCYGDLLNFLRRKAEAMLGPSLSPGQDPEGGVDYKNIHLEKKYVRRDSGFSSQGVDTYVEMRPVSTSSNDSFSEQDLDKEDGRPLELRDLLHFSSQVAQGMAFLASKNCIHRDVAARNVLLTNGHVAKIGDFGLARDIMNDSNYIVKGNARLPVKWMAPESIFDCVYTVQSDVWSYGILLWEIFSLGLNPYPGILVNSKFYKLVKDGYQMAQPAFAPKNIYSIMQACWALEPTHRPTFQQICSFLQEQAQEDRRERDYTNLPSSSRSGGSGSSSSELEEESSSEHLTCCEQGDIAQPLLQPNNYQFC
VEGFR2, sequence (P35968 20-1356): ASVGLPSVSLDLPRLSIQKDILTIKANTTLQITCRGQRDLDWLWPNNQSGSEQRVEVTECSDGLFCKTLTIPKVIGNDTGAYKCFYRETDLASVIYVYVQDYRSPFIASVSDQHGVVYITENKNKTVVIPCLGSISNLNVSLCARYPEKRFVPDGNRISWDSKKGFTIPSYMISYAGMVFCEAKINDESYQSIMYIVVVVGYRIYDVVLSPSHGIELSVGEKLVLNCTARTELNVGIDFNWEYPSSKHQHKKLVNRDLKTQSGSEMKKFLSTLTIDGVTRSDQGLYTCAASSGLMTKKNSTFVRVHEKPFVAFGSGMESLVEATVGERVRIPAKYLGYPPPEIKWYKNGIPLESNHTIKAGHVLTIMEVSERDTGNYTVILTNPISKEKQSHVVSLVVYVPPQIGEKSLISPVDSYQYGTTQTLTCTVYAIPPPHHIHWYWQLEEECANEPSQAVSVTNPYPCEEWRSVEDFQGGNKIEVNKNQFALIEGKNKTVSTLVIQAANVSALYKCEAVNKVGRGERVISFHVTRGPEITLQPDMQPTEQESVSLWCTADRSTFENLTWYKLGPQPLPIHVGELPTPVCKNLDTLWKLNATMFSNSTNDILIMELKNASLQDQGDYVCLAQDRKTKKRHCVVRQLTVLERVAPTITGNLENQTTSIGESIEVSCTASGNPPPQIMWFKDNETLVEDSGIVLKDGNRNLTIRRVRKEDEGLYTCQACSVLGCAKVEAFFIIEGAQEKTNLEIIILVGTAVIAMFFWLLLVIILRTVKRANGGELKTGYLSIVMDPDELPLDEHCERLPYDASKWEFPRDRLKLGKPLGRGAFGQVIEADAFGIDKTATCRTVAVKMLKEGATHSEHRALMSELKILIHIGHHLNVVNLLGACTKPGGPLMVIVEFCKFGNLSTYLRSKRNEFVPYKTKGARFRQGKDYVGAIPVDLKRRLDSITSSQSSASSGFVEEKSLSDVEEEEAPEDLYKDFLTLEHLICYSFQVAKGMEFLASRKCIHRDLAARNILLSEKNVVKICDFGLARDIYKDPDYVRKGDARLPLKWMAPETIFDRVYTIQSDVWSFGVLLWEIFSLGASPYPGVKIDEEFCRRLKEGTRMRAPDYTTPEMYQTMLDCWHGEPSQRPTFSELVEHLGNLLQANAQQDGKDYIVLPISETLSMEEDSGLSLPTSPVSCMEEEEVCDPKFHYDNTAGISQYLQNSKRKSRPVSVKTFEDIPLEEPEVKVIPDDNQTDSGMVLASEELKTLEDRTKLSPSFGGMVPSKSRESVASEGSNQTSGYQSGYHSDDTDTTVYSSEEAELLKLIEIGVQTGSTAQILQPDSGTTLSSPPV
PLK1, sequence (P53350 whole entry): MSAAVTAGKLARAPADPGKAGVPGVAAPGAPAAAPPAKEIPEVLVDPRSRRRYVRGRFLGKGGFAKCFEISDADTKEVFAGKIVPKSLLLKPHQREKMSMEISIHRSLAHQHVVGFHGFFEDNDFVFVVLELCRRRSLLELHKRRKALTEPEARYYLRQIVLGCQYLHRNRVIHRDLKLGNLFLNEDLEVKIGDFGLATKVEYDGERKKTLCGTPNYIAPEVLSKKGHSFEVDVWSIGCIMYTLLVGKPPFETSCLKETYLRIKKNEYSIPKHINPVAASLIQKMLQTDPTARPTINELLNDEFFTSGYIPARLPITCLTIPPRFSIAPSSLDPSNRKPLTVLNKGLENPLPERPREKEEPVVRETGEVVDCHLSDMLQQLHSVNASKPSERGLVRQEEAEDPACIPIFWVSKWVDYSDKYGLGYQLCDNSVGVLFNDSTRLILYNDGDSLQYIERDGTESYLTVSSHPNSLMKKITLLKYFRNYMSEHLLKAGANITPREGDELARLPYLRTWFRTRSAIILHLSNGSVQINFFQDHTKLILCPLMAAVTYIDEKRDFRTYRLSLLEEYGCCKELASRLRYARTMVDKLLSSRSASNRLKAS
c‐RAF, sequence (P04049 306-648 Y340D/Y341D limits assumed): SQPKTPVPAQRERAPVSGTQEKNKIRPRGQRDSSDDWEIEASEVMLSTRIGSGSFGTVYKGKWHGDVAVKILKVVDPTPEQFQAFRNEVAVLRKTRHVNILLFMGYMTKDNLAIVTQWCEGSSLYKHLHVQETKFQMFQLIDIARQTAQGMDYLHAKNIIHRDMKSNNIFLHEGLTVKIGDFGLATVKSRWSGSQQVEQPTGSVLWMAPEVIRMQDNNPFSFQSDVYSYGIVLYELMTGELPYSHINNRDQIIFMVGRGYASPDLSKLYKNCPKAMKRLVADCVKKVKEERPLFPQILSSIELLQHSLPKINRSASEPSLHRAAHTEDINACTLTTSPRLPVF
PLK3, sequence (Q9H4B4 whole entry): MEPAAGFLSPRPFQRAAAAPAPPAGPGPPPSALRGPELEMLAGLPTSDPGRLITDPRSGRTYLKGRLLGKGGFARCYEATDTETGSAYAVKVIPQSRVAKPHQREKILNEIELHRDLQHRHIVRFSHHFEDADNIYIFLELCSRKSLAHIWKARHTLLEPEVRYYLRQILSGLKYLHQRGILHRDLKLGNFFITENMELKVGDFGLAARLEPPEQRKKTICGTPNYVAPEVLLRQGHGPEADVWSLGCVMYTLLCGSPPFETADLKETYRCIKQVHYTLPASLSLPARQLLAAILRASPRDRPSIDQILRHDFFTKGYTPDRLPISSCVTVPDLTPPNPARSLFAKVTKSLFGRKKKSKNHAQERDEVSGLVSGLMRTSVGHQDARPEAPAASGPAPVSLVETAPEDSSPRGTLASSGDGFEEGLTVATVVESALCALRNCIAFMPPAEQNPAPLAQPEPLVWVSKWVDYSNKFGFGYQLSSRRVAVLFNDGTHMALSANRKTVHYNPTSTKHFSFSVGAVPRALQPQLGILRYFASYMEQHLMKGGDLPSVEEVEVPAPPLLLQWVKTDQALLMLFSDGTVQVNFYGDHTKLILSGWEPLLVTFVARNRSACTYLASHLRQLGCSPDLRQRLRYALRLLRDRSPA

`COc1ccc2c(Oc3ccc4c(C(=O)Nc5ccccc5N)cccc4c3)ccnc2c1` [CS2164, N‐(2‐aminophenyl)‐6‐[(7‐methoxy‐4‐quinolinyl)oxy]‐1‐naphthalenecarboxamide] was tested, and the pIC50 [1] was 6.30 to 7.00, the pIC50 [2] was 6.30 to 7.00 and the pIC50 [3] was 6.30 to 7.00. The pIC50 [4] was 6.30 to 7.00, the GI50 [5] was 2140 nM and the GI50 [6] was 840 nM. For the same compound, the “ligand‐stimulated VEGFR2 tyrosine phosphorylation” value [7] was “concentration‐dependent inhibition”, the “CSF‐1R phosphorylation induced by M‐CSF” value [8] was “concentration‐dependent inhibition” and the “level of p‐H3 (Ser10‐phosphorylated histone 3)” value [9] was “substantial reduction”. For the same compound, the “cells in G2/M phase (of cell cycle phases)” value (shortened to “cells in G2/M phase”) [10] was 59.5%, the “number of loops of tubular network structures” value [11] was “significant reductions” and the “total branch lengths of tubular network structures” value [11] was “significant reductions”. For the same compound, the “vascularization in tumor tissues” value [12] was “decreased vascularization”, the “CD34 staining in tumor tissues” value ([12]; immunohistochemistry) was “remarkably reduced” and the “tissue Ki67 staining” value [12, 19] was “substantial dose‐dependent decrease”. The “tissue p‐H3 staining” value [12, 19] was “substantial dose‐dependent decrease”, the “p‐H3 levels in tumor tissue by western blotting” value ([12]; only tumor tissue, not normal colonic tissue) was “reduced p‐H3 levels” and the “tissue CD11b^+ macrophage infiltration” value ([13]; oral 20 mg/kg daily, day 12, immunohistochemistry) was “decreased”. For the same compound, the “CSF‐1R^+ cells in tumor tissue” value ([13]; oral 2.5 or 20 mg/kg/day, 12 days, immunohistochemistry) was “dramatic reduction”, the “50% tumor growth inhibition (TGI50) dose” value [14] was 2.5 mg/kg and the “50% tumor growth inhibition (TGI50) dose” value [15] was 2.5 mg/kg. The “efficacy compared with sunitinib at 40 mg/kg” value ([16]; CS2164 at 5 mg/kg oral daily) was “comparable”, the tumor growth ([16]; 1 mg/kg) was “started to demonstrate tumor growth inhibition” and the tumor growth ([16]; 5 mg/kg) was “near complete inhibition”. For the same compound, the TGI50 dose [17] was “around 5 mg/kg” and the “M‐CSF induced differentiation and proliferation of monocytes” value [18] was “almost complete inhibition”.

`CCN(CC)CCNC(=O)c1c(C)[nH]c(/C=C2\C(=O)Nc3ccc(F)cc32)c1C` [sunitinib, reference compound] was tested, and the “level of p‐H3 (Ser10‐phosphorylated histone 3)” value [9] was “little inhibitory activity” and the “cells in G2/M phase” value [10] was 20.4%.

With `CNC(=O)c1cc(Oc2ccc(NC(=O)Nc3ccc(Cl)c(C(F)(F)F)c3)cc2)ccn1` [sorafenib] the “cells in G2/M phase” value [10] was 13.3%.
